# Only some compounds are listed: those with a hit (about 2.4% of all), similar ones and a draw of the others.
# VIM-2 inh – VIM-2 metallo-beta-lactamase inhibitors, primary screen, biochemical, epi-absorbance readout, Pseudomonas aeruginosa enzyme. purified VIM-2, nitrocefin hydrolysis, epi-absorbance fluorescence. inhibition, % at 5.6 µM. 290,000 compounds, 0.89% hits. AID 1527, 2009;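 active = inhibition above the mean of all tested compounds plus 3 SD, cutoff set per screening run, cut at about 7.5% in these data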;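 note: red hydrolysis product quenches plate fluorescence so inhibitors raise well fluorescence; 0% = enzyme with DMSO and 100% = DMSO without enzyme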
# HGIII-sPLA2 inh – human group III sPLA2 inhibitors, primary screen, biochemical, QFRET, BODIPY PC-A2 liposome substrate; Group 3 secretory phospholipase A2 (Homo sapiens), Q9NZ20; QFRET BODIPY PC-A2 liposome hydrolysis, fluorescence; inhibition, % at 12.2 µM; 370,000 compounds, 0.56% hits;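 active = inhibition above mean plus 3 SD of compounds lying within the high and low control bounds, cut at about 19% in these data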;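 note: 0% = median of test compound wells and 100% = no enzyme DMSO wells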
# PfM18AAP inh – PfM18AAP inhibitors, malaria aminopeptidase, primary screen, biochemical, QFRET, recombinant enzyme; AID 1822, 2009; 290,000 compounds, 1.2% hits; H-Glu-NHMec fluorogenic cleavage; inhibition, % at 7.35 µM; M18 aspartyl aminopeptidase (Plasmodium falciparum 3D7);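 active = inhibition above the campaign mean inhibition over all tested compounds plus 3 SD, cut at about 28% in these data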;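 note: 0% = plate median of test compound wells and 100% = 2 mM ZnCl2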
# IMP-1 inh-1 – IMP-1 metallo-beta-lactamase inhibitors, primary screen, biochemical, epi-absorbance readout, Pseudomonas aeruginosa enzyme; metallo-beta-lactamase IMP-1 (Pseudomonas aeruginosa); purified IMP-1, nitrocefin hydrolysis, epi-absorbance fluorescence; inhibition, % at 5.6 µM; 290,000 compounds, 0.45% hits;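 active = inhibition above the mean plus 3 SD of all compounds in the same screening run, cut at about 4.5% in these data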;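 note: 0% = IMP-1 with DMSO and 100% = DMSO wells lacking enzyme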
#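 assay system = purified recombinant IMP-1 metallo-beta-lactamase enzyme | schedule = 15 min preincubation plus 25 min reaction at 25 °C | signal = Epi-absorbance fluorescence, 480 nm excitation, 530 nm emission | read-out basis = percent inhibition from optical density relative to buffer-blank wells | controls = IMP-1 with DMSO as 0%, enzyme-free DMSO as 100%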
# IMP-1 inh-2 – IMP-1 metallo-beta-lactamase inhibitors, confirmation, selectivity assay for selective VIM-2 inhibitor project, biochemical, epi-absorbance readout, triplicate; AID 1856, 2009; purified IMP-1, nitrocefin hydrolysis, epi-absorbance fluorescence; inhibition, % at 5.6 µM; 1,300 tested, under 10 active; shares compounds with VIM-2 inh; call rule not given here;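 note: 0% = enzyme with vehicle and 100% = vehicle without enzyme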
# VIM-2 FRET inh – VIM-2 inhibitors in FRET format, confirmation, artefact control for selective VIM-2 inhibitor project, biochemical, epi-absorbance artifact exclusion | shares compounds with VIM-2 inh | purified VIM-2, CCF2 FRET substrate hydrolysis | inhibition, % at 5.6 µM | 1,300 compounds, 23% hits;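 active = inhibition above the mean of all tested compounds plus 3 SD, cut at about 19% in these data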;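 note: 0% = VIM-2 plus DMSO and 100% = no enzyme wells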
# TEM-1 inh – TEM-1 serine beta-lactamase inhibitors, counter-screen for VIM-2 inhibitor project, biochemical, epi-absorbance, HTS; shares compounds with VIM-2 inh; Purified TEM-1, nitrocefin hydrolysis, epi-absorbance fluorescence; inhibition, % at 5.6 µM; 1,300 compounds, 3% hits;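 active = inhibition above that campaign's mean inhibition plus 3 SD, cut at about 0.46% in these data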;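 note: 0% = TEM-1 with DMSO and 100% = TEM-1 with 100 µM potassium clavulanate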
# Target sequence (P62593 whole entry, looked up): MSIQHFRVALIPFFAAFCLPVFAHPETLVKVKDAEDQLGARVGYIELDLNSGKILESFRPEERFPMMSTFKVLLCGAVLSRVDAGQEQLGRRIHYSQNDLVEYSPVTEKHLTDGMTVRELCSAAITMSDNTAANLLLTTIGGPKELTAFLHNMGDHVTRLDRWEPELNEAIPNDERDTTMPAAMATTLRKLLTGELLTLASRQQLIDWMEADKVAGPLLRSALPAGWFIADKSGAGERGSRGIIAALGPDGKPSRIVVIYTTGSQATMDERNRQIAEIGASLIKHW
# VIM-2 inh conf – VIM-2 metallo-beta-lactamase inhibitors, confirmation, biochemical, epi-absorbance, hits shared with IMP-1 screen. shares compounds with VIM-2 inh. purified VIM-2, nitrocefin hydrolysis. inhibition, % at 5.6 µM. 1,300 compounds, 96% hits. AID 2187, 2009;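 active = inhibition of the VIM-2 beta-lactamase enzyme above about 11% from the earlier first-round screen, limit read from the data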;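 note: 0% = VIM-2 with DMSO and 100% = buffer wells without enzyme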
# Numbers without * were called inactive; · = no result given.
SMILES,VIM-2 inh,HGIII-sPLA2 inh,PfM18AAP inh,IMP-1 inh-1,IMP-1 inh-2,VIM-2 FRET inh,TEM-1 inh,VIM-2 inh conf
CC(=O)Nc1ccc(NC(=S)NC(=O)/C=C/c2ccco2)cc1,-3.3,7.8,7.5,-2.4,·,·,·,·
C[n+]1ccc(/C=N/Nc2nc(Cl)c(C#N)c(Cl)c2Cl)cc1,42.7*,13.6,4.5,-7.5,-9.2,34.2*,-13.2,53.1*
Cn1ncc(Cl)c1C(=O)N1CCOCC1,-1.2,0.7,-2.6,-1.7,·,·,·,·
Clc1cccc(-c2ccc(/C=N/n3cnnc3)o2)c1Cl,29.3*,4.8,5.1,-3.5,-2.9,-7.7,-4.6,64.4*
CCC(C)c1ccccc1NC(=S)NC(=O)c1ccco1 (stereo not given),-1.8,7.2,4.1,-2.4,·,·,·,·
Cc1nc(NCCc2cnc[nH]2)c2oc3ccccc3c2n1,70.7*,4.6,-1.7,0.0,-1.3,-9.1,1.7*,84.1*
CCCCCCCCN1C(=O)[C@@H](CC(=O)NCCc2ccccc2OC)C[C@@]2(C(=O)OC)C1=C[C@H](COCc1ccccc1)O[C@@H]2C,·,-14.3,·,·,·,·,·,·
CN1CCN(c2ccc(NC(=S)NC(=O)/C=C/c3ccco3)cc2)CC1,50.4*,1.1,11.8,1.2,-0.2,-2.5,-2.4,67.3*
Cc1cc(C)n2nc(/C(C#N)=C/c3ccccn3)c(C#N)c2n1,44.9*,-2.4,-13.4,-0.1,-3.5,-27.7,-8.1,7.7*
COc1ccc(OC)c(Nc2c3c(nc4ccccc24)CCC3)c1,12.7*,6.0,-9.2,-0.9,-2.8,-4.9,-5.1,19.9*
CCN(CC)CCCNc1nc2ccccc2c2nc(-c3ccncc3)nn12,27.9*,-1.0,0.4,-1.1,-2.9,0.1,-5.6,37.1*
O=C(COc1ccc2c3c(c(=O)oc2c1)CCCC3)NCCCN1CCCC1=O,5.0,2.8,0.3,-3.2,·,·,·,·
CCCCN1CC(N(C)CCN(C)C)CS1(=O)=O (stereo not given),·,-1.6,·,·,·,·,·,·
CCc1cc(=O)oc2c3c(cc(OCC(=O)Nc4cccnc4)c12)OC(C)(C)CC3,67.2*,2.2,1.7,-3.8,-1.8,-6.6,-7.3,77.7*
c1ccc2nc(-c3ccc(N4CCOCC4)cc3)ccc2c1,-2.4,-1.5,3.8,-2.3,·,·,·,·
Cc1ccn2c(=O)nc(SCC(=O)N3CCC(Cc4ccccc4)CC3)nc2c1,·,3.9,·,·,·,·,·,·
COc1cc(/C=C(\C#N)C(=O)N2CCCCC2)ccc1O,-0.7,7.8,6.2,-2.1,·,·,·,·
CC1CCCC(C)N1C(=O)CSc1nnc(NC(=O)c2cccs2)s1 (stereo not given),19.6*,-7.6,-0.5,-1.9,-3.6,51.9*,-5.8,36.8*
COc1cc(Br)cc2cc(C(=O)OC3CCN(C)CC3)c(=O)oc12,13.7*,5.9,-0.7,-1.4,-2.6,0.7,-6.0,21.5*
O=C1NC[C@@H](c2ccccc2)OC(=O)[C@@H](Cc2ccc(F)cc2)C/C=C\C[C@@H]1CC(=O)N(CCO)Cc1ccccc1,·,-5.0,·,·,·,·,·,·
O=C(NN1CCOCC1)c1cccc(Br)c1,·,0.3,·,·,·,·,·,·
O=C(NNc1cccc(Cl)n1)C(F)(F)F,0.9,6.0,27.0,-3.6,·,·,·,·
c1cn(CCCNc2ncnc3nc[nH]c23)cn1,1.0,10.9,-5.0,-1.0,·,·,·,·

# Screening results as filed in PubChem BioAssay.
